Source: ChEMBL document CHEMBL4406863, “Effective Virtual Screening Strategy toward heme-containing proteins: Identification of novel IDO1 inhibitors” (Eur J Med Chem, 2019)
The source made the active and inactive calls. The rule behind the calls is not given here.

Tests used:
[1] = system: Mus musculus; assay: Induction of apoptosis in BALB/c mouse xenografted with CT26 cells assessed as nuclear chromatin condensation at 50 mg/kg via oral gavage for 17 days by H&E staining based analysis; format: functional, organism-based
Procedure, shortened: (§1)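 Tumor tissue from the 17-day CT26/BALB/c gavage study stained with hematoxylin and eosin. Nuclei, cytoplasm and cell morphology assessed by microscopy.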

[2] = target: Tryptophan 2,3-dioxygenase (Homo sapiens) (UniProt P48775); assay: Inhibition of IFN-gamma-induced human TDO2 transfected in HeLa cells at 10 times IDO1 IC50 concentration using L-tryptophan as substrate incubated for 24 hrs relative to control; format: cell-based
Procedure, shortened: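 HeLa cells transfected for 24 h with a human TDO2 plasmid, then reseeded at 5 × 10^3/well. After 6 h, IFN-γ and compounds added in medium with […] for 24 h. Supernatant treated with 6.1 N TCA at 50 °C for 30 min and centrifuged; kynurenine read with p-dimethylaminobenzaldehyde at 480 nm.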

[3] = system: HeLa; assay: Effect on IDO1 expression in IFN-gamma-stimulated human HeLa cells at 3 times IDO1 IC50 for 24 hrs by western blot analysis; format: functional, cell-based
Procedure, shortened: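 HeLa cells (2 × 10^5/well) exposed to human IFN-γ 100 ng/mL with or without compound for 24 h. Lysis in 50 mM Tris-HCl pH 8.0 with detergents and protease inhibitors, then 10% SDS-PAGE and PVDF transfer. Membrane blocked with 5% milk and probed with anti-IDO antibody and HRP secondary; band intensity quantified.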

[4] = system: Mus musculus; assay: Induction of apoptosis in BALB/c mouse xenografted with CT26 cells assessed as cell shrinkage at 50 mg/kg via oral gavage for 17 days by H&E staining based analysis; format: functional, organism-based; procedure, shortened: as §1
[5] = target: Indoleamine 2,3-dioxygenase 1 (Homo sapiens, UniProt P14902); assay: Inhibition of IDO1 in IFN-gamma stimulated human HeLa cells assessed as reduction in kynurenine production using L-tryptophan as substrate incubated for 24 hrs; format: cell-based
[6] = target: Indoleamine 2,3-dioxygenase 1 (Mus musculus) (UniProt P28776); assay: Reversal of IDO1-mediated immunosuppression in mouse CT26 co-cultured with T-cells assessed as increase in IFN-gamma production measured after 48 hrs by ELISA
Procedure, shortened: (§2)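 CT26 cells (1 × 10^5/well) exposed to compound ([…]) in medium with […] for 48 h. BALB/c splenic T cells resuspended in a 1:1 mix of this supernatant and RPMI/10% FBS with […] for 48 h. IFN-γ measured by ELISA; proliferation by MTT (1 mg/mL, 4 h, 37 °C, DMSO, 570 nm). Three replicate wells, mean ± SEM.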

[7] = target: Indoleamine 2,3-dioxygenase 1 (Mus musculus) (UniProt P28776); assay: Reversal of IDO1-mediated immunosuppression in mouse CT26 co-cultured with T-cells assessed as increase in T cell proliferation measured after 48 hrs by MTT assay; procedure, shortened: as §2
[8] = Cytotoxicity against human HeLa cells assessed as survival rate at 30 uM incubated for 24 hrs by MTT assay relative to control; format: cell-based; conditions: read-out: Activity
[9] = system: Mus musculus; assay: Induction of apoptosis in BALB/c mouse xenografted with CT26 cells assessed as nuclear chromatin margination at 50 mg/kg via oral gavage for 17 days by H&E staining based analysis; format: functional, organism-based; procedure, shortened: as §1
[10] = system: CT26; assay: Antitumor activity against mouse CT26 cells xenografted in BALB/c mouse assessed as decrease in tumour growth at 50 mg/kg, po via gavage for 17 days by vernier caliper method; format: functional, organism-based
[11] = target: Indoleamine 2,3-dioxygenase 1 (Mus musculus) (UniProt P28776); assay: Reversal of IDO1-mediated immunosuppression in mouse CT26 co-cultured with T-cells assessed as ConA- stimulated differentiation of Treg cells at 0.3 uM measured after 48 hrs by FOXP3-APC based flow cytometry analysis (reference value: 11.4 %)
[12] = system: Mus musculus; assay: Increase in Granzyme B expression in BALB/c mouse xenografted with CT26 cells at 50 mg/kg via oral gavage for 17 day by immunohistochemical analysis; format: functional, organism-based
Procedure, shortened: (§3)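 Paraffin sections of CT26 tumors from the 17-day BALB/c study. Sections deparaffinized, rehydrated and treated with 2% H2O2. Blocked with 3% goat serum, then incubated 2 h at room temperature with the specific primary antibody. Detection with streptavidin-HRP for 40 min and DAB, hematoxylin counterstain, microscopic imaging.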

[13] = system: Mus musculus; assay: Increase in infiltrating CD8-positive T cells in BALB/c mouse xenografted with CT26 cells at 50 mg/kg via oral gavage for 17 day by immunohistochemical analysis; format: functional, organism-based; procedure, shortened: as §3
[14] = system: Mus musculus; assay: Induction of apoptosis in BALB/c mouse xenografted with CT26 cells assessed as decrease in PCNA expression at 50 mg/kg via oral gavage for 17 days by immunohistochemistry analysis; format: functional, organism-based; procedure, shortened: as §3
[15] = system: Mus musculus; assay: Increase in IFN-gamma expression in BALB/c mouse xenografted with CT26 cells at 50 mg/kg via oral gavage for 17 day by immunohistochemical analysis; format: functional, organism-based; procedure, shortened: as §3
[16] = system: CT26; assay: Antitumor activity against mouse CT26 cells xenografted in immunodeficient BALB/c nude mouse assessed as reduction in tumour growth at 50 mg/kg, po via gavage for 10 days by vernier caliper method; format: functional, organism-based
Procedure, shortened: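 BALB/c nude mice carrying subcutaneous CT26 tumors (1 × 10^6 cells, armpit). Randomized 3 days post-implant into vehicle or treatment groups (n = 6). Oral gavage given on days 1–10; 5-Fu served as reference. Tumor volume and body weight recorded, and tumors weighed after sacrifice.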

[17] = target: Indoleamine 2,3-dioxygenase 1 (Mus musculus) (UniProt P28776); assay: Reversal of IDO1-mediated immunosuppression in mouse CT26 co-cultured with T-cells assessed as increase in IFN-gamma production measured after 48 hrs by ELISA relative to control; procedure, shortened: as §2
[18] = system: Mus musculus; assay: Induction of apoptosis in BALB/c mouse xenografted with CT26 cells at 50 mg/kg via oral gavage for 17 days by TUNEL assay; format: functional, organism-based
Procedure, shortened: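 TUNEL staining of tumor sections from the 17-day CT26/BALB/c study. Apoptotic nuclei scored by fluorescence microscopy under a FITC filter (green).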

[19] = system: Mus musculus; assay: Decrease in FOXP3-postive T cells in BALB/c mouse xenografted with CT26 cells at 50 mg/kg via oral gavage for 17 day by immunohistochemical analysis; format: functional, organism-based; procedure, shortened: as §3
[20] = Toxicity in BALB/c mouse xenografted with mouse CT26 cells assessed as effect on body weight at 50 mg/kg, po via gavage for 17 days and measured at day 17; format: organism-based; conditions: in vivo, 408 h
[21] = system: CT26; assay: Antitumor activity against mouse CT26 cells xenografted in BALB/c mouse assessed as decrease in tumour weight at 50 mg/kg, po via gavage for 17 days by vernier caliper method relative to control; format: functional; conditions: 408 h
[22] = system: CT26; assay: Antitumor activity against mouse CT26 cells xenografted in immunodeficient BALB/c nude mouse assessed as reduction in tumour growth at 25 mg/kg, ip administered every two days for 17 days and measured at day 17 by vernier caliper method; format: functional, organism-based

Indoleamine 2,3-dioxygenase 1, sequence (P14902 whole entry): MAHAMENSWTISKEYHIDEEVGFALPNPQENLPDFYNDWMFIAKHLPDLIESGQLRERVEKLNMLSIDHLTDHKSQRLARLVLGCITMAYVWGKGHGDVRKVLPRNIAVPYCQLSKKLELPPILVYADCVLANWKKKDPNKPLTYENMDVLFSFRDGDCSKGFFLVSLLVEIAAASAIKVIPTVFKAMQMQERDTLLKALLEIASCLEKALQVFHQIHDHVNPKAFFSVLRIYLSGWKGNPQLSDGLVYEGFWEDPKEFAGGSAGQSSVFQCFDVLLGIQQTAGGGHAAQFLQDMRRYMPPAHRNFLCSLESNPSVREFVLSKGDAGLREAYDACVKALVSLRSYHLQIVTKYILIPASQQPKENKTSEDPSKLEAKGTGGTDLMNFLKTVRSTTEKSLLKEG
Indoleamine 2,3-dioxygenase 1 (Mus musculus), sequence (P28776 whole entry, looked up): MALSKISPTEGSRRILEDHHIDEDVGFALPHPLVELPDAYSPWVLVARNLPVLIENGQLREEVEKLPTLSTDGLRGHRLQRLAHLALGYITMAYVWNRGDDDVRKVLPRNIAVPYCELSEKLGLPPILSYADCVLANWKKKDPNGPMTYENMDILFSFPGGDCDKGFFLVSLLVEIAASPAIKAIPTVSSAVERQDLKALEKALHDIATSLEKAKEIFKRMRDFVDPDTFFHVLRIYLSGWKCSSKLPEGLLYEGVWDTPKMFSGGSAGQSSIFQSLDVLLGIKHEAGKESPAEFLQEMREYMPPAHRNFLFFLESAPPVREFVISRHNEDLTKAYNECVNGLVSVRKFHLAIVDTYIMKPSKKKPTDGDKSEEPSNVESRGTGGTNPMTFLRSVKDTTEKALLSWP
Tryptophan 2,3-dioxygenase (Homo sapiens), sequence (P48775 whole entry, looked up): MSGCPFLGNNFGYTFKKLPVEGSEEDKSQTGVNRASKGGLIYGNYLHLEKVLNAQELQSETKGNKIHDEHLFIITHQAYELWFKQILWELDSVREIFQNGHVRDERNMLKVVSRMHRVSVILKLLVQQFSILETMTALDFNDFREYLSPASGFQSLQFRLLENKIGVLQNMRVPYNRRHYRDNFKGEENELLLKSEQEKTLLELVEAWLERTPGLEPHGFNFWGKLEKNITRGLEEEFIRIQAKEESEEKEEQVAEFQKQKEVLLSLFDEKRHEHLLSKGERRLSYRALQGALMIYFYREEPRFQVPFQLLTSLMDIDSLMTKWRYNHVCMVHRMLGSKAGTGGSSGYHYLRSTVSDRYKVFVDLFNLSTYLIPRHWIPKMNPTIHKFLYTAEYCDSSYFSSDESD

Structure (SMILES) | IC50 [5] [µM] | viability at 24 h, 30 µM [8] [%] | other results
COc1ccc(NC(=O)Cn2cnc3scc(-c4ccc(C)cc4)c3c2=O)cc1 | 3.2 | 107 | Activity [1]: Active; inhibition [2]: < 20%; Activity [3]: inactive; Activity [4]: Active; Activity [6]: Active; Activity [7]: Active; Activity [9]: Active; inhibition [10]: Active; Activity [11]: 10.8%
Cc1ccc(C2=Nn3c(CNc4ccc(F)cc4)nnc3SC2)cc1 | – | 110 | –
CCOc1ccc(NCc2nnc3n2N=C(c2cccs2)CS3)cc1 | > 30 | 101 | –
NS(=O)(=O)c1ccc(NC(=O)Cn2cnc3scc(-c4ccco4)c3c2=O)cc1 | – | 77 | –
COc1ccccc1NCC(=O)N/N=C/c1c(O)ccc2ccccc12 | 8.6 | 114 | –
COc1ccc(NC(=O)Cn2cnc3scc(-c4ccc(OC)c(OC)c4)c3c2=O)cc1 | 5.6 | 101 | –
OC(CC1c2ccccc2-c2cncn21)C1CCCCC1 (stereo not drawn) | – | – | inhibition [2]: < 20%
CCC(Nc1ccc(Cl)cc1C)C(=O)N/N=C/c1ccccc1 (stereo not drawn) | – | – | Activity [12]: Active; Activity [1]: Active; inhibition [2]: < 20%; Activity [13]: Active; Activity [14]: Active; Activity [15]: Active; Activity [3]: inactive; Activity [16]: inactive; Activity [4]: Active; fold change (FC) [17]: 2; Activity [18]: Active; Activity [19]: Active; Activity [7]: Active; Activity [20]: Non-Toxic; Activity [9]: Active; inhibition [10]: Active; Activity [11]: 5.9%; inhibition in vivo at 50 mg/kg [21]: 36%
CCOc1ccc(/C=N/NC(=O)c2c(O)ccc3ccccc23)cc1 | 27.3 | 112 | –
COc1ccc(CC(=O)N/N=C/c2c(O)ccc3ccccc23)cc1 | > 30 | 91 | –
CCNC(=O)C(=O)N/N=C/c1c(O)ccc2ccccc12 | > 30 | 102 | –
O=c1[nH]cc(F)c(=O)[nH]1 | – | – | Activity [22]: Active
Fc1ccc(C2=Nn3c(CNc4ccc5c(c4)OCO5)nnc3SC2)cc1 | – | 100 | –
Oc1ccccc1CN1CCCC(c2n[nH]cc2-c2ccc(Cl)cc2)C1 (stereo not drawn) | 18.6 | 101 | –
O=C(Cn1cnc2scc(-c3ccc(F)cc3)c2c1=O)NC(=O)NCc1ccccc1 | > 30 | 100 | –
Cc1ccc(-c2csc3ncn(CC(=O)Nc4cccc5ccccc45)c(=O)c23)cc1 | 20.1 | 99 | –
O=C(N/N=C/c1c(O)ccc2ccccc12)Nc1ccccc1 | > 30 | 102 | –
CCC(Nc1ccc(Cl)cc1C)C(=O)N/N=C/c1ccccc1O (stereo not drawn) | – | – | inhibition [2]: < 20%; Activity [3]: inactive
NS(=O)(=O)NCCNc1nonc1C(=NO)Nc1ccc(F)c(Br)c1 [EPACADOSTAT] | – | 92 | –
CN(C)c1ccc(C(=O)N/N=C/c2c(O)ccc3ccccc23)cc1 | 21.1 | 114 | –
CCC(Nc1ccc(Cl)cc1C)C(=O)N/N=C/c1cccc2ccccc12 (stereo not drawn) | 2.2 | – | –

Structure (SMILES) | IC50 [5] [µM] | viability at 24 h, 30 µM [8] [%] | other results
Cc1ccc(NCc2nnc3n2N=C(c2ccc(Cl)cc2)CS3)cc1 | – | 100 | –
COc1cccc(NCc2nnc3n2N=C(c2ccc(Br)cc2)CS3)c1 | 20.6 | 101 | –
Cc1ccccc1NC(=O)c1cc2ccccc2c(/C=N/Nc2nc3ccccc3s2)c1O | – | 101 | –
Oc1ccc2ccccc2c1/C=N/Nc1nccs1 | > 30 | 99 | –
COc1ccccc1C(=O)N/N=C/c1c(O)ccc2ccccc12 | 11.3 | 100 | –
O=C(Cn1cnc2scc(-c3ccccc3)c2c1=O)NC(=O)Nc1ccccc1 | > 30 | 85 | –
NS(=O)(=O)NCCNc1nonc1/C(=N/O)Nc1ccc(F)c(Br)c1 | – | – | inhibition [2]: < 20%
O=C(Cc1ccc([N+](=O)[O-])cc1)N/N=C/c1c(O)ccc2ccccc12 | 10.3 | 106 | –
c1ccc(C2=Nn3c(CN4CCc5ccccc54)nnc3SC2)cc1 | > 30 | 98 | –
CN(C)c1ccc(/C=C(/NC(=O)c2ccccc2Cl)C(=O)N/N=C/c2c(O)ccc3ccccc23)cc1 | – | 66 | –
Cc1sc2ncn(CC(=O)NCc3ccccc3)c(=O)c2c1-c1ccc(Br)cc1 | – | 84 | –
O=C(Cc1ccccc1)N/N=C/c1c(O)ccc2cc([N+](=O)[O-])ccc12 | 4.8 | 108 | inhibition [2]: < 20%; Activity [3]: inactive
CCC(Nc1ccc(Cl)cc1C)C(=O)N/N=C/c1c(O)ccc2ccccc12 (stereo not drawn) | 2.1 | 105 | Activity [3]: inactive; Activity [7]: Active; Activity [11]: 6.7%
Cc1nc2ccccc2n1Cc1nnc2n1N=C(c1ccc(Cl)cc1)CS2 | – | 85 | –
COc1cccc(NCc2nnc3n2N=C(c2cccc(OC)c2)CS3)c1 | > 30 | 104 | –
O=C(Cn1cnc2scc(-c3ccc(Cl)cc3)c2c1=O)NCc1ccco1 | 12.4 | 108 | –
O=C(N/N=C/c1c(O)ccc2ccccc12)C(=O)Nc1cccc(C(F)(F)F)c1 | – | 59 | –
O=C(CSc1ccc(Cl)cc1)N/N=C/c1c(O)ccc2ccccc12 | 6 | 106 | –
COc1ccccc1N(CC(=O)N/N=C/c1c(O)ccc2ccccc12)S(C)(=O)=O | > 30 | 89 | –
Cc1ccc(OCC(=O)N/N=C/c2c(O)ccc3ccccc23)c(C)c1 | > 30 | 80 | –
